Assay results pooled from the literature.
Protocols differ between the studies behind these lines. pEC50, pIC50, pKd, pKi: −log10 of the molar value.
NMUR1: Neuromedin-U receptor 1 (NMUR1, Homo sapiens, UniProt Q9HB89)
PIP4K2C: Phosphatidylinositol 5-phosphate 4-kinase type-2 gamma (PIP4K2C, Homo sapiens, UniProt Q8TBX8)
MAPK9: Mitogen-activated protein kinase 9 (MAPK9, Homo sapiens, UniProt P45984)

| SMILES | target | test | conditions | quantity | result |
| --- | --- | --- | --- | --- | --- |
| Cc1cnc(-c2ccc(-c3ccc(NC(=O)Nc4c(F)cc(F)cc4F)cc3F)c3c2C(=O)NC3)[nH]1 | Proto-oncogene tyrosine-protein kinase receptor Ret (RET, Homo sapiens, UniProt P07949) | binding, competition with immobilised ligand |  | pKd | 8.03 |
| CC(C)C[C@H](NC(=O)[C@H](Cc1ccccc1)NC(=O)[C@H](Cc1ccc(O)cc1)NC(=O)CNC(=O)[C@H](CCCNC(=N)N)NC(=O)[C@H](CO)NC(=O)[C@H](CCC(N)=O)NC(=O)[C@H](CO)NC(=O)[C@H](C)NC(=O)[C@H](Cc1ccccc1)NC(=O)[C@@H]1CCCN1C(=O)[C@H](CO)NC(=O)[C@H](CCC(N)=O)NC(=O)[C@H](Cc1ccccc1)NC(=O)[C@H](CCC(=O)O)NC(=O)[C@H](CCC(=O)O)NC(=O)[C@H](CC(=O)O)NC(=O)[C@@H](NC(=O)[C@H](CCCNC(=N)N)NC(=O)[C@@H](N)Cc1ccccc1)C(C)C)C(=O)N[C@@H](Cc1ccccc1)C(=O)N[C@@H](CCCNC(=N)N)C(=O)N1CCC[C@H]1C(=O)N[C@@H](CCCNC(=N)N)C(=O)N[C@@H](CC(N)=O)C(N)=O | NMUR1 | inositol phosphate, agonist, TR-FRET |  | pEC50 | 9.92 |
| Nc1ncc2c(n1)-c1c([nH]c3ccc(C#CC4CC4)cc13)CCCC2 | PIP4K2C | binding, competition with immobilised ligand |  | pKd | 5.19 |
| CC(C)(C)CC(C)(C)c1ccc(O)cc1 | Estrogen receptor beta (ESR2, Homo sapiens, UniProt Q92731) | reporter gene, agonist, luciferase |  | pEC50 | 6.71 |
| O=C(/C=C/c1ccc(O)c2c1[C@H](C(=O)O[C@H](Cc1ccc(O)c(O)c1)C(=O)O)[C@@H](c1ccc(O)c(O)c1)O2)O[C@H](Cc1ccc(O)c(O)c1)C(=O)O | Platelet glycoprotein 4 (CD36, Homo sapiens, UniProt P16671) | binding, SPR |  | pKd | 5.43 |
| COc1ccc2c(Oc3ccc4c(C(=O)Nc5ccccc5N)cccc4c3)ccnc2c1 | MAPK9 | enzyme activity, inhibitor |  | pIC50 | < 6.30 |
| CCOc1cc(-c2nncn2C)ccc1Nc1ncc2cc(C)nc(NCC(C)(C)C)c2n1 | MAPK9 | binding, competition with immobilised ligand |  | pKd | 7.13 |
| Cc1cc2nc3c(=O)[nH]c(=O)nc-3n(C[C@H](O)[C@H](O)[C@H](O)COP(=O)(O)OP(=O)(O)OC[C@H]3O[C@@H](n4cnc5c(N)ncnc54)[C@H](O)[C@@H]3O)c2cc1C | RNA-binding protein Musashi homolog 2 (MSI2, Homo sapiens, UniProt Q96DH6) | binding | lysate | pKd | 7.23 |
| Cc1ncsc1-c1ccc([C@H](C)NC(=O)[C@@H]2C[C@@H](O)CN2C(=O)[C@@H](NC(=O)CCCCCC(=O)N2CCC3(CC2)CCN(c2cncc(Nc4ncc(Cl)c(-c5cccc(-c6ccccc6)c5)n4)c2)C3=O)C(C)(C)C)cc1 | PIP4K2C | protein level, degrader, western blot |  | DC50 | 24 nM |
| CC(=O)Nc1cc(Oc2ccc3c(c2)CCN3C(=O)Nc2ccc(CN3CCN(C)CC3)c(C(F)(F)F)c2)ncn1 | Tyrosine-protein kinase JAK2 (JAK2, Homo sapiens, UniProt O60674) | enzyme activity, inhibitor, ELISA |  | pKi | 4.66 |
| CC(C)C[C@H](NC(=O)[C@H](Cc1ccccc1)NC(=O)[C@@H](N)Cc1ccc(O)cc1)C(=O)N[C@@H](Cc1ccccc1)C(=O)N[C@@H](CCCNC(=N)N)C(=O)N1CCC[C@H]1C(=O)N[C@@H](CCCNC(=N)N)C(=O)N[C@@H](CC(N)=O)C(N)=O | NMUR1 | β-arrestin recruitment, agonist |  | pEC50 | 8.77 |
| C[S+](CC[C@H](N)C(=O)O)C[C@H]1O[C@@H](n2cnc3c(N)ncnc32)[C@H](O)[C@@H]1O (stereo partly drawn) | tRNA (guanine-N(1)-)-methyltransferase (trmD, Escherichia coli, UniProt P0A873) | binding, fluorescence |  | pKd | 5.85 |
